Results from ChEMBL document CHEMBL1126685, “Bronchodilator activity of xanthine derivatives substituted with functional groups at the 1- or 7-position” (J Med Chem, 1993).

Tests used:
[1] = tested on: Cavia porcellus; assay: Positive chronotropic effect, 15% increase in heart rate of male Hartley guinea pigs on intraduodenal administration (mean of 3-5 animals); format: functional
Method in brief: (§1)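 Urethane-anesthetized (1.5 g/kg ip), ventilated male Hartley guinea pigs; compound suspended in 0.5% carboxymethylcellulose given intraduodenally 5 min before iv acetylcholine 40 μg/kg (jugular, every 15 min, after three stable responses); Konzett–Rossler overflow bronchospasm and carotid-pulse heart rate followed 110 min.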

[2] = biological target: Adenosine A2 receptor (guinea pig); assay: Binding affinity against adenosine A2 receptor of striatal membrane using [3H]CGS-21680 as a radioligand
[3] = biological target: cyclic AMP phosphodiesterase (guinea pig); assay: Inhibition of cyclic AMP-phosphodiesterase ( PDE) in the supernatant of tracheal muscle homogenate
[4] = Bronchoselectivity expressed as ratio of stimulatory activity in the right atrium (EC15) to relaxant activity in the tracheal muscle (EC50); format: functional, Cardiac atrium
[5] = tested on: Cavia porcellus; assay: Bronchodilatory effect, 50% inhibition of spasmogen-induced response in male Hartley guinea pigs on intraduodenal administration; format: functional; method in brief: as §1
[6] = biological target: T1, Adenosine receptor A1 (Cavia porcellus, UniProt P47745); assay: Binding affinity against adenosine A1 receptor of cerebral cortex using [3H]CPX as a radioligand; format: tissue-based
T1 sequence (P47745 whole entry): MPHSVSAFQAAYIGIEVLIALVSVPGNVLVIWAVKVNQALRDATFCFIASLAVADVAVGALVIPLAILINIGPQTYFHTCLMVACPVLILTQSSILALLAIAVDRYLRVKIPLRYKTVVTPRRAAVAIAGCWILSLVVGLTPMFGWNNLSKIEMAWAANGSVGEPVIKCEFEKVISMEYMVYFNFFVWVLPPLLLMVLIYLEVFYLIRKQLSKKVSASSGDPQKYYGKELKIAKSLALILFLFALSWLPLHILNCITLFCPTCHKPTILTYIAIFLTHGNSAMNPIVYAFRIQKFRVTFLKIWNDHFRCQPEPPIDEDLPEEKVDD

[7] = species: Cavia porcellus; assay: Effective concentration required in vitro for tracheal muscle (from male Hartley guinea pigs) relaxation; format: functional; conditions: Trachea
Method in brief: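 Tracheal ring chains from male Hartley guinea pigs (300–500 g), 37 °C Krebs-Henseleit pH 7.4, 95% O2–5% CO2, 0.5 g tension, spontaneous tone; cumulative compound addition, isotonic recording.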

[8] = Bronchoselectivity expressed as ratio of positive chronotropic action (ED15) to bronchodilator action (ED50)
[9] = species: Cavia porcellus; assay: Effective concentration required in vitro for heart stimulation (right atrium) in guinea pig; format: functional; conditions: Cardiac atrium
Method in brief: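 Isolated right atrium of male Hartley guinea pigs, 25 °C Krebs-Henseleit gassed 95% O2–5% CO2, 0.5 g tension; cumulative concentrations; beating rate via cardiometer triggered by isometric contraction. EC15 = concentration raising rate 15% above unstimulated; 3–5 experiments.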

C=CCCn1c(=O)c2[nH]cnc2n(CCC)c1=O
ED15 [1]: 11 mg/kg
Ki [2]: 3.2 µM
Ki [3]: 14.6 µM
Selectivity [4]: 22.5
ED50 [5]: 1.84 mg/kg
Ki [6]: 0.06 µM
EC50 [7]: 0.2 µM
Selectivity [8]: 6
EC15 [9]: 4.5 µM
